One series concerns Enterococcus faecium. Kind of series: Antibacterial activity against Enterococcus faecium ATCC 19434 assessed as reduction in bacterial growth by serial dilution method. Type of series: functional, organism-based.
In the next series the test system is Enterobacter cloacae. The series is described as follows: Antibacterial activity against Enterobacter cloacae ATCC 13047 assessed as reduction in bacterial growth by serial dilution method. Type of series: functional, organism-based.
A further series has as its system Pseudomonas aeruginosa. Kind of series: Antibacterial activity against Pseudomonas aeruginosa ATCC 10145 assessed as reduction in bacterial growth by serial dilution method. Type of series: functional, organism-based.
For a further series, the system named is Staphylococcus aureus. The series is described as follows: Antibacterial activity against Staphylococcus aureus ATCC 25923 assessed as reduction in bacterial growth by serial dilution method. Type of series: functional, organism-based.
The next series concerns Klebsiella pneumoniae. Kind of series: Antibacterial activity against Klebsiella pneumoniae ATCC 13883 assessed as reduction in bacterial growth by serial dilution method. Type of series: functional, organism-based.
In series [1] the test system is Escherichia coli. The series is described as follows: Antibacterial activity against Escherichia coli assessed as reduction in bacterial growth by serial dilution method. Type of series: functional, organism-based. In outline: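 Liquid-culture proliferation in media supplemented with physiological free calcium and magnesium; cultures started at OD600 = 0.01, exposed to 8-point 3-fold dilution series (100 μM to 46 nM), grown to mid-log phase (OD600 ~0.4–0.6), then final OD600 read. E. coli strain NEB 5-alpha (DH5α derivative).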

Another series relates to Acinetobacter baumannii. Kind of series: Antibacterial activity against Acinetobacter baumannii ATCC 19606 assessed as reduction in bacterial growth by serial dilution method. Type of series: functional, organism-based. To be noted: ATCC 19606 = CIP 70.34 = JCM 6841.
Series [2] addresses T1, E. coli GroEL/ES (Escherichia coli, UniProt P0A6F5). Kind of series: Inhibition of Escherichia coli GroEL/ES-mediated refolding of the denatured malate dehydrogenase in presence of Escherichia coli type 1 NfsB nitroreductase. Type of series: protein-complex assay. The essentials: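 GroEL/ES-dMDH refolding with 10 µg/mL E. coli NfsB added to the initial GroEL/ES-dMDH mix. After compound stamping, NADH (2.4 mM stock) is added and the mix is incubated 10 min at 37°C to bioactivate nitrofurans. Compounds during the refolding cycle span 83 µM to 38 nM (3-fold series).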

Series [3] has as its system Escherichia coli. Kind of series: Antibacterial activity against 5-chloro-N-[(5-nitro-2-furyl)methyleneamino]thiophene-2-carboxamide-resistant Escherichia coli assessed as reduction in bacterial growth measured for 12 day serial passage incubated for 24 hrs by serial dilution method. Format: functional, organism-based. The essentials: (§1)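 NEB 5-alpha E. coli (DH5α derivative); 12-day liquid-culture serial passage. Dilute culture (OD600 = 0.01) grown 24 h with inhibitors in dose-response, in duplicate. EC50 taken from OD600 readings. Each day, bacteria were sub-cultured from the well with the highest inhibitor concentration still reaching OD600 > 0.2. Resistant strains were retested in a follow-up 24 h proliferation assay after 4×12 h passages without inhibitor, and were cross-tested against the other inhibitors.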

The test system of another series is FHC. Kind of series: Cytotoxicity against human FHC cells assessed as reduction in cell viability incubated for 48 hrs by alamar blue assay. Type of series: cell-based. The essentials:
(§2)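 Alamar Blue viability: cells grown to ~80–90% confluency, seeded 1,500 per well and cultured 24 h without compound, then compound added for a further 48 h; resazurin reagent added and fluorescence monitored over time.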

Series [4] in a line: Cytotoxicity against human FHs74Int cells assessed as reduction in cell viability incubated for 48 hrs by alamar blue assay. Format: cell-based. The essentials:
as §2

Series [5] has as its system Escherichia coli. The series is described as follows: Antibacterial activity against Nifuroxazide-resistant Escherichia coli assessed as reduction in bacterial growth measured for 12 day serial passage incubated for 24 hrs by serial dilution method. Format: functional, organism-based. The essentials: as §1
In series [6] the test system is Escherichia coli. The series is described as follows: Antibacterial activity against Escherichia coli harbouring NfsA and NfsB mutant assessed as reduction in bacterial growth measured for 12 day serial passage incubated for 24 hrs by serial dilution method. Format: functional, organism-based. In outline: as §1
For series [7], the system named is Escherichia coli. Kind of series: Antibacterial activity against Escherichia coli assessed as reduction in bacterial growth measured for 12 day serial passage incubated for 24 hrs by serial dilution method. Format: functional, organism-based. The essentials:
as §1

The test system of series [8] is Escherichia coli. The series is described as follows: Antibacterial activity against Nitrofurantoin-resistant Escherichia coli assessed as reduction in bacterial growth measured for 12 day serial passage incubated for 24 hrs by serial dilution method. Format: functional, organism-based. The essentials:
as §1

Series [9] has as its target T1, E. coli GroEL/ES. The series is described as follows: Inhibition of Escherichia coli GroEL/ES-mediated refolding of the denatured malate dehydrogenase. Type of series: protein-complex assay. In outline:
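E. coli GroEL/ES-mediated refolding of denatured MDH as the reporter enzyme. IC50 values are averages from at least four replicates. […] GroEL tetradecamer is present at 50 nM during the refolding cycle. DMSO serves as the negative control.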

A short description of series [10]: Selectivity index, ratio of CC50 for human FHC cells to EC50 for Escherichia coli. Format: toxicity. The settings on record: read-out: Ratio CC50/EC50.
Series [11] can be described thus: Selectivity index, ratio of CC50 for human FHs 74 cells to EC50 for Escherichia coli. Type of series: toxicity. To be noted: read-out: Ratio CC50/EC50.

Results on 9 compounds are retold here after ChEMBL document CHEMBL4673250, “Analogs of nitrofuran antibiotics are potent GroEL/ES inhibitor pro-drugs” (Bioorg Med Chem, 2020).

Activity calls are given as the source filed them. No cut-off for these calls is given here.

T1 sequence (P0A6F5 whole entry, looked up): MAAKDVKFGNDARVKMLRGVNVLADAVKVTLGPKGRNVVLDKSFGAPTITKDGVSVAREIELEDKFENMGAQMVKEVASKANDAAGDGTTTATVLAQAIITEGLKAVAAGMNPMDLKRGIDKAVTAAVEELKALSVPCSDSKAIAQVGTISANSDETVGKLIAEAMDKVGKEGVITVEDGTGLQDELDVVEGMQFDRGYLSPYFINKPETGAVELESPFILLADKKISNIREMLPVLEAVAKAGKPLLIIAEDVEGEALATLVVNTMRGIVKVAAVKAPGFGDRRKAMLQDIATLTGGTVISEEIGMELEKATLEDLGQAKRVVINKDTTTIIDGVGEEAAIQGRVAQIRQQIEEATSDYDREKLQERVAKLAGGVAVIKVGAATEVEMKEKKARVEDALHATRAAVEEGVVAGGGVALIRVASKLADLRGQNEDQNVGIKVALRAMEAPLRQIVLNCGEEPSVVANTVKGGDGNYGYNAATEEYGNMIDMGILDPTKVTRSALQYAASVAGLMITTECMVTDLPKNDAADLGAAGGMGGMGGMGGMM

As to `O=[N+]([O-])c1ccc(O)c2ncccc12` [NITROXOLINE], the EC50 in the series on Enterococcus faecium stood at 18 µM; in the series on Enterobacter cloacae, 6.6 µM; in the series with Pseudomonas aeruginosa, 99 µM; in the series with Staphylococcus aureus, 9.5 µM; with Klebsiella pneumoniae, 2.8 µM; with Escherichia coli [1] it was 4 µM. The EC50 in the series on Acinetobacter baumannii is 2.5 µM.

Regarding `O=C1CN(/N=C/c2ccc([N+](=O)[O-])o2)C(=O)N1` [NITROFURANTOIN], the EC50 with Enterococcus faecium was 38 µM; in the series with Enterobacter cloacae, 36 µM; in the series on Pseudomonas aeruginosa, greater than 100 µM; in the series on Escherichia coli [7], 20 µM; with Staphylococcus aureus, 27 µM; with Klebsiella pneumoniae, 40 µM. Also, the EC50 in the series with Escherichia coli [1] was 0.69 µM; in the series on Acinetobacter baumannii, greater than 100 µM. The figures for the IC50 on E. coli GroEL/ES [2] and against E. coli GroEL/ES [9] were 84 µM and greater than 100 µM, respectively. In addition, the outcome in the series with Escherichia coli [3], in the series on Escherichia coli [5], with Escherichia coli [6] and with Escherichia coli [8] was inactive. The 50% cytotoxic concentration (CC50) (in the series on FHC; in series [4]) was greater than 100 µM throughout.

For `O=C(N/N=C/c1ccc([N+](=O)[O-])o1)c1ccncc1`, the EC50 is 13 µM in the series with Enterococcus faecium; 73 µM in the series on Enterobacter cloacae; greater than 100 µM with Pseudomonas aeruginosa; 9.5 µM in the series with Staphylococcus aureus; 42 µM in the series with Klebsiella pneumoniae; 2.4 µM in the series with Escherichia coli [1]. The EC50 in the series on Acinetobacter baumannii is 54 µM. Also, the IC50 at E. coli GroEL/ES [2] is 23 µM; against E. coli GroEL/ES [9], greater than 100 µM. The CC50 amounted to 61 µM with FHC and 90 µM in series [4]. In addition, the selectivity ratio in series [10] worked out at 26; in series [11], 38.

For the compound `O=C(N/N=C/c1ccc([N+](=O)[O-])o1)c1ccc(Cl)s1`, the EC50 is 12 µM with Enterococcus faecium; 49 µM in the series on Enterobacter cloacae; greater than 100 µM in the series with Pseudomonas aeruginosa; 20 µM in the series with Escherichia coli [7]; 3 µM with Staphylococcus aureus; 19 µM in the series on Klebsiella pneumoniae. Also, the EC50 worked out at 0.45 µM with Escherichia coli [1] and 72 µM in the series on Acinetobacter baumannii. The 50% inhibitory concentration (IC50) on E. coli GroEL/ES [2] came to 3.2 µM; at E. coli GroEL/ES [9] it was 88 µM. Further, the result in the series on Escherichia coli [3] and in the series with Escherichia coli [6] was inactive. Further, the values for the CC50 (in the series on FHC; in series [4]) were 53 µM and 85 µM, respectively. Moreover, the result in the series on Escherichia coli [5] and with Escherichia coli [8] was Active. Besides, the selectivity ratio in series [10] came to 119; in series [11] it was 190.

Consider `O=C(N/N=C/c1ccc([N+](=O)[O-])o1)c1ccccc1`, for which the EC50 in the series with Enterococcus faecium was 31 µM; in the series on Enterobacter cloacae, greater than 100 µM; in the series with Pseudomonas aeruginosa it was greater than 100 µM; in the series with Staphylococcus aureus, 10 µM; in the series with Klebsiella pneumoniae, 36 µM; in the series with Escherichia coli [1] it was 2.1 µM. For the same compound, in the series on Acinetobacter baumannii, the concentration for a half-maximal effect (EC50) was greater than 100 µM. Further, the IC50 on E. coli GroEL/ES [2] is 12 µM; against E. coli GroEL/ES [9] it was greater than 100 µM. For the same compound, the CC50 in the series on FHC was greater than 100 µM; in [4], 94 µM. In addition, the selectivity ratio in series [10] is greater than 48; in series [11], 45.

Turning to `O=C(N/N=C/c1ccc([N+](=O)[O-])o1)c1cccs1`, the EC50 with Enterococcus faecium is 24 µM; with Enterobacter cloacae it was 40 µM; with Pseudomonas aeruginosa, greater than 100 µM; with Staphylococcus aureus it was 7.1 µM; in the series on Klebsiella pneumoniae, 16 µM; with Escherichia coli [1] it was 0.42 µM. In the series with Acinetobacter baumannii, the EC50 was found to be 82 µM. Besides, the IC50 on E. coli GroEL/ES [2] is 7.7 µM; on E. coli GroEL/ES [9], greater than 100 µM. Also, the results for the CC50 (in the series with FHC; in [4]) were 83 µM and 71 µM, respectively. Also, the selectivity ratio in series [10] came out at 198; in series [11], 168.

With `CN(C)c1ccc(C(=O)N/N=C/c2ccc([N+](=O)[O-])o2)cc1`, the EC50 in the series with Enterococcus faecium was greater than 100 µM; in the series with Enterobacter cloacae, greater than 100 µM; in the series on Pseudomonas aeruginosa, greater than 100 µM; in the series with Staphylococcus aureus, 34 µM; in the series on Klebsiella pneumoniae, greater than 100 µM; with Escherichia coli [1], 10 µM. In addition, the EC50 with Acinetobacter baumannii was greater than 100 µM. Besides, the IC50 on E. coli GroEL/ES [2] was determined as 12 µM; on E. coli GroEL/ES [9], 26 µM. Moreover, the CC50 with FHC was greater than 100 µM; in series [4] it was 93 µM. The values for the selectivity ratio in [10] and in series [11] were greater than 10 and 9.3, respectively.

Turning to `COc1ccc(C(=O)N/N=C/c2ccc([N+](=O)[O-])o2)cc1`, the EC50 with Enterococcus faecium is 22 µM; in the series on Enterobacter cloacae it was greater than 100 µM; in the series with Pseudomonas aeruginosa, greater than 100 µM; with Staphylococcus aureus, 8.1 µM; in the series with Klebsiella pneumoniae it was greater than 100 µM; in the series on Escherichia coli [1], 1.9 µM. For the same compound, the 50% effective concentration (EC50) in the series with Acinetobacter baumannii is greater than 100 µM. Moreover, the figures for the IC50 at E. coli GroEL/ES [2] and at E. coli GroEL/ES [9] were 10 µM and 69 µM, respectively. The cytotoxic concentration (CC50) in the series with FHC is greater than 100 µM; in [4] it was 75 µM. The selectivity ratio in series [11] was found to be 40.

In the case of `O=C(N/N=C/c1ccc([N+](=O)[O-])o1)c1ccc(O)cc1` [NIFUROXAZIDE], the EC50 in the series with Enterococcus faecium is 8.1 µM; in the series on Enterobacter cloacae it was 54 µM; in the series with Pseudomonas aeruginosa, greater than 100 µM; in the series on Escherichia coli [7] it was 20 µM; in the series on Staphylococcus aureus, 16 µM; with Klebsiella pneumoniae it was 37 µM. The values for the EC50 in the series with Escherichia coli [1] and with Acinetobacter baumannii were 0.87 µM and greater than 100 µM, respectively. Further, the IC50 at E. coli GroEL/ES [2] is 19 µM; at E. coli GroEL/ES [9] it was greater than 100 µM. Also, the result in the series with Escherichia coli [3], in the series on Escherichia coli [5] and in the series with Escherichia coli [8] was Active. Besides, the CC50 in the series on FHC amounted to 61 µM; in series [4], 79 µM. Besides, the selectivity ratio in series [10] turned out to be 70; in series [11], 91. Moreover, the outcome with Escherichia coli [6] was inactive.
